Source: PMC2233693 (The Journal of General Physiology, 2000)
Where a chain is given by its changes, count along the chain named.

Columns and labels:
Assay in all cases: Blockage of macroscopic current by external Ca2+ or Mg2+, outside-out patches
Assay type in all cases: biochemical
[1] = biological target: T1, E340D mutant bovine olfactory CNG channel (Bos taurus, UniProt Q03041, E340D); details: for Ki: mean ± SD
T1 sequence (Q03041 1-663 E340D): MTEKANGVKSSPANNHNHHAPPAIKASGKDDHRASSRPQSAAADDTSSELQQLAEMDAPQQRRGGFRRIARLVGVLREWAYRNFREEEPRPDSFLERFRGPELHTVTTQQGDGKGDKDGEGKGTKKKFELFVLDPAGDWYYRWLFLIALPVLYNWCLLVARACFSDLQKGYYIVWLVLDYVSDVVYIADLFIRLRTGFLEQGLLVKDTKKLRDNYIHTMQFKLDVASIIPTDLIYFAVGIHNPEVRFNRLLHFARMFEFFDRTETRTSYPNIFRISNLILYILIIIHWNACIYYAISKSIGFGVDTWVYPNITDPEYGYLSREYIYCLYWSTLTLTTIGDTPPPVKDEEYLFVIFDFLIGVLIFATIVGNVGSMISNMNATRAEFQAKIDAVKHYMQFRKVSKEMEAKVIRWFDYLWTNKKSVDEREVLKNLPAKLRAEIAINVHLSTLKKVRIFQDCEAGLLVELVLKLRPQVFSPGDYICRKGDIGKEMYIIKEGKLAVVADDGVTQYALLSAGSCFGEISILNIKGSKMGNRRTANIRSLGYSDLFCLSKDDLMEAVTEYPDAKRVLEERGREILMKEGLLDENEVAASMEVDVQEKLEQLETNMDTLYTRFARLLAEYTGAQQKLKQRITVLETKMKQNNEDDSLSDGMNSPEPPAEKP
Method in brief: (§1)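 Xenopus oocytes injected with wild-type or mutant channel mRNA; outside-out patches with 100 μM cGMP in the pipette. Bath: 110 mM NaCl, 2 mM EDTA, 10 mM HEPES, pH 7.4, plus Ca2+ (NTA-buffered) or Mg2+ (EDTA-buffered); unbuffered above 0.1 mM. Five 1-s ramps (−80 to +80 mV) averaged, leak subtracted. Current normalised to divalent-free current at the same voltage, Hill-fitted per patch; Ki and n given as mean ± SD.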

[2] = biological target: T2, E340G mutant bovine olfactory CNG channel (Bos taurus, UniProt Q03041, E340G); details: for Ki: mean ± SD
T2 sequence (Q03041 1-663 E340G): T1 sequence (Q03041 1-663 E340D) with D340G
Method in brief: as §1

[3] = biological target: T3, E340N^‡ mutant bovine olfactory CNG channel (Bos taurus, UniProt Q03041, E340Q)
T3 sequence (Q03041 1-663 E340Q): T1 sequence (Q03041 1-663 E340D) with D340Q
Method in brief: as §1

[4] = external Mg2+, −80 mV, one experiment

## [Ca+2] [Ca^2+]
[1]; external Ca2+, +80 mV
  n, Hill coefficient of blockage: 1.3 ± 0.5
  Ki: 18 ± 10 µM
[1]; external Ca2+, −80 mV
  n, Hill coefficient of blockage: 1.2 ± 0.5
  Ki: 47 ± 7 µM
[2]; external Ca2+, +80 mV
  n, Hill coefficient of blockage: 0.6 ± 0.2
  Ki: 26 ± 9.8 mM
[2]; external Ca2+, −80 mV
  n, Hill coefficient of blockage: 0.4 ± 0.1
  Ki: 6.3 ± 2.5 mM
[3]; external Ca2+, +80 mV
  n, Hill coefficient of blockage: 0.5 ± 0.2
[3]; external Ca2+, +80 mV, mean ± SD
  Ki: 19 ± 12 mM
[3]; external Ca2+, −80 mV
  n, Hill coefficient of blockage: 0.4 ± 0.2
[3]; external Ca2+, −80 mV, mean ± SD
  Ki: 2.1 ± 0.6 mM

## [Mg+2] [Mg^2+]
[1]; external Mg2+, +80 mV
  n, Hill coefficient of blockage: 0.9 ± 0.2
  Ki: 155 ± 56 µM
[1]; external Mg2+, −80 mV
  n, Hill coefficient of blockage: 0.7 ± 0.2
  Ki: 53 ± 17 µM
[2]; external Mg2+, +80 mV
  n, Hill coefficient of blockage: 0.8 ± 0.2
  Ki: 9.5 ± 3.9 mM
[2]; external Mg2+, −80 mV
  n, Hill coefficient of blockage: 0.7 ± 0.1
  Ki: 1.1 ± 0.3 mM
[3]; external Mg2+, +80 mV, one experiment
  n, Hill coefficient of blockage: 0.3
[3]; [4]
  Ki: 3.4 mM
  n, Hill coefficient of blockage: 0.5
